We go through one compound from ChEMBL document CHEMBL5715960, “Epigenetic Co-Deregulation of EZH2/TET1 is a Senescence-Countering, Actionable Vulnerability in Triple-Negative Breast Cancer” (Theranostics, 2019).

Holding throughout (assay type): functional, cell-based
The test system of one experiment is MDA-MB-453. The experiment can be described thus: Antiproliferative activity in human MDA-MB-453 cells assessed as increase in SA-beta-gal positive cells at 2 uM for 5 days by SA-beta-gal staining analysis. The settings on record: time 5.0 day. Summed up:
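GSK343 2 µM or DMSO for 5 days, then chromogenic SA-β-gal staining and counting of positive cells. Triplicate; mean ± SD.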

Experiment [1] has as its system MDA-MB-231. The experiment in a line: Effect on human MDA-MB-231 cells assessed as increase in TET1 transcription by qRT-PCR analysis. The procedure, abridged:
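qRT-PCR of TET1, TET2 and TET3 transcripts in breast cancer cells exposed to GSK343 (2 µM unless otherwise indicated), shown relative to DMSO-treated cells. Mean ± SD, triplicate unless stated.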
In general terms: Real-time PCR tracks product formation cycle by cycle.

A further experiment has as its system MDA-MB-436. The experiment can be described thus: Effect on human MDA-MB-436 cells expressing shTET1 assessed as increase in p21 cascade by immunoblot analysis. On the technique in general: A western blot detects proteins with antibodies after separation by electrophoresis.
The subject of experiment [2] is MDA-MB-231. The experiment can be described thus: Effect on human MDA-MB-231 cells assessed as apoptotic phenotype by measuring increase in PUMA expression level at 2 uM in presence of adriamycin by immunoblot analysis. The procedure, abridged:
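Immunoblot of cell lysates after 0.05 µg/ml adriamycin alone, with 2 µM GSK343, or DMSO. α-Tubulin and total H3 used as loading controls.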

Active and inactive are the calls of the source. No cut-off for these calls is given here.

As for `CCCc1cc(C)[nH]c(=O)c1CNC(=O)c1cc(-c2ccnc(N3CCN(C)CC3)c2)cc2c1cnn2C(C)C`, the result in the experiment on MDA-MB-453, in the experiment with MDA-MB-231 [1] and with MDA-MB-231 [2] was Active. The outcome with MDA-MB-436 was inactive.
